# Assay results taken from ChEMBL document CHEMBL4715907, “Cytoprotective activities of kinetin purine isosteres” (Bioorg Med Chem, 2021).
# The source made the active and inactive calls. The calls are words filed in the database; no cut-off is given here.
# Key:
# GM04663 = test: Cytoprotective activity in human GM04663 cells assessed as aberrant splicing of ELP1 mRNA expression at 50 uM incubated for 24 hrs by RT-PCR anlaysis; assay type: functional, cell-based
# How it was run: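 GM04663 patient fibroblasts, about 500,000 per 10 cm dish in DMEM with 10% FBS, were grown overnight and then treated 24 h at 50 µM, with DMSO vehicle. Total RNA was extracted with Trizol and reverse-transcribed. ELP1 nt 2194–2593 (NM_003640.5) was amplified over 34 cycles with 63.8 °C annealing. Wild-type and aberrant transcripts were quantified by peak area against DNA standards of known size and concentration.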
# [1] = Apparent permeability of compound in MDCK-MDR1 cells; assay type: ADME, cell-based, Canis lupus familiaris; conditions: dog
# How it was run: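 MDCK-MDR1 cells formed monolayers on 1 µm pore Transwell filters, used only if intact by Lucifer Yellow rejection. Cells were washed with HBSS and pre-equilibrated at pH 7.4 for 1 h, then exposed to 10 µM compound in HBSS pH 7.4 for 1 h, apical-to-basal and basal-to-apical. Donor and acceptor were quantified by RapidFire MS/MS (MRM). Papp = (dQ/dt)/(C0 × A), duplicates.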
# [2] = Stability in human liver microsomes assessed as parent compound remaining at 2 uM measured up to 60 mins by RF-MS analysis; assay type: ADME, Microsome; conditions: read-out: Stabilty
# [3] = Apparent permeability of compound in human Caco2 cells; assay type: ADME, cell-based; conditions: Caco-2
# [4] = Protein binding in human plasma at 10 uM after 4 hrs by RF-MS analysis; assay type: ADME, cell-free; conditions: read-out: PPB (converted)
# [5] = Stability in human plasma assessed as parent compound remaining at 2 uM measured up to 120 mins by RF-MS analysis; assay type: ADME, cell-free; conditions: read-out: Stabilty
# [6] = Drug degradation in human liver microsomes at 2 uM measured up to 60 mins by RF-MS analysis; assay type: ADME, Tissue, Microsome; conditions: read-out: Drug degradation
# [7] = target: T1, Frataxin, mitochondrial (Homo sapiens) (UniProt Q16595); test: Activation of His6-tagged-thrombin cleavage site-fused FXN (79 to 207 residues) (unknown origin) assessed as increase in Fe-S cluster biosynthesis at 30 to 500 uM by UV-visible spectroscopy relative to control; conditions: dose 30-500 µM
# T1 sequence (whole entry): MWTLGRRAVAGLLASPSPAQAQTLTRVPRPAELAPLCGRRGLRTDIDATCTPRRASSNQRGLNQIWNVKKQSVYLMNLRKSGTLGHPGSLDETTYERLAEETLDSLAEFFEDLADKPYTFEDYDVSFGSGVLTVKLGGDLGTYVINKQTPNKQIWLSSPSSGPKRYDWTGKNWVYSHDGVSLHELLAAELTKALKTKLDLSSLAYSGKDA
# How it was run: (§1)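 Mouse ISC machinery reconstituted in vitro from purified proteins under anaerobic conditions. Buffer was 50 mM Tris, 150 mM NaCl, pH 8, with 50 µM apo-ISCU loaded with one equivalent Fe2+, 5 µM NFS1-ISD11-ACP, 5 µM FDX2, 2 µM FDXR and 100 µM NADPH. Compounds in DMSO were tested at 30, 50, 100, 200 and 500; DMSO was equalized. 5 µM FXN served as positive control. Run in triplicate.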
# GM04078 [8] = test: Cytoprotective activity against BSO-induced toxicity in human GM04078 cells assessed as increase in cell viability preincubated for 24 hrs followed by BSO-stimulation and […] by resazurin fluorescence based assay; assay type: functional
# [9] = target: T1, Frataxin, mitochondrial (Homo sapiens); test: Inhibition of His6-tagged-thrombin cleavage site-fused FXN (79 to 207 residues) (unknown origin) assessed as increase in Fe-S cluster biosynthesis at 30 to 500 uM by UV-visible spectroscopy relative to control; conditions: dose 30-500 µM; how it was run: as §1
# SH-SY5Y [10] = test: Cytoprotective activity against glutamate-induced ATRA-differentiated human SH-SY5Y cells assessed as reduction in cell death at 10 uM after 24 hrs by propidium iodide staining based assay relative to control; assay type: functional; parameters: scale not given: the % may be the effect or the level left
# How it was run: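 SH-SY5Y cells (20,000/well) differentiated 48 h with 10 µM ATRA in DMEM/F12 with 1% FBS. Medium replaced by fresh DMEM/F12 with 1% FBS containing test compound at 0.1, 1 or 10 µM; DMSO vehicle as negative control. Cells exposed immediately to 160 mM glutamate for 24 h. Dead cells stained with propidium iodide (1 µg/mL final, 15 min, rt); fluorescence read at ex 535/em 617 nm.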
# GM04078 [11] = test: Cytoprotective activity against BSO-induced toxicity in human GM04078 cells assessed as restoring FXN protein expression at 10 to 50 uM after 48 hrs by immunodetection assay; assay type: functional, cell-based; conditions: dose 10-50 µM
# How it was run: (§2)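 GM04078 cells (about 1.4 million per 10 cm dish, DMEM with 10% FBS) were treated 24 h after seeding at 10 and 50 µM and harvested after 48 h. Lysates in Laemmli buffer were normalized by Bradford, 25–40 µg run on 12.5% SDS-PAGE and transferred to PVDF. Blots were probed with anti-frataxin mouse antibody (18A5DB1), actin as loading control, HRP secondary and ECL.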
# GM04078 [12] = test: Cytoprotective activity against BSO-induced toxicity in human GM04078 cells assessed as increase in cell viability at 10 to 50 uM preincubated for 24 hrs followed by BSO-stimulation and […] by resazurin fluorescence based assay; assay type: functional; conditions: dose 10-50 µM
# GM04078 [13] = test: Cytoprotective activity against BSO-induced toxicity in human GM04078 cells assessed as restoring FXN protein expression at 10 to 50 uM after 48 hrs by Western blot analysis; assay type: functional, cell-based; conditions: dose 10-50 µM; how it was run: as §2
# SH-SY5Y [14] = test: Cytoprotective activity against glutamate-induced human ATRA-differentiated SH-SY5Y cells from ECACC assessed as reduction in oxidative stress at 10 uM after 24 hrs by dihydroethidium staining based assay; assay type: functional, cell-based
# SH-SY5Y [15] = test: Cytoprotective activity against glutamate-induced human ATRA-differentiated SH-SY5Y cells assessed as reduction in oxidative stress […] by dihydroethidium staining based assay; assay type: functional, cell-based; conditions: dose 0.1-10 µM
# GM04078 [16] = test: Cytoprotective activity against BSO-induced toxicity in human GM04078 cells assessed as restoring GSH level […] by confocal microscopic method; assay type: functional, cell-based; conditions: time 32.0 hrs
Papp [1] [×10⁻⁶ cm/s],"remaining at 1 h, 2 µM [2] [%]",Papp [3] [×10⁻⁶ cm/s],"fraction unbound at 4 h, 10 µM [4]","remaining at 2 h, 2 µM [5] [%]",SMILES,Activity (GM04663),further results
16.3,78,7.6,0.871,83,c1coc(CNc2ncnc3ccsc23)c1,Active,"metabolised at 1 h, 2 µM [6]: > 50%"
16.3,78,7.6,0.871,83,c1coc(CNc2ncnc3cc[nH]c23)c1,Active,
16.3,78,7.6,0.871,83,c1coc(CNc2ncnc3[nH]ccc23)c1,Active,
16.3,78,7.6,0.871,83,Clc1nc(NCc2ccco2)c2cc[nH]c2n1,Active,
16.3,78,7.6,0.871,83,c1coc(CNc2ccnc3[nH]cnc23)c1,,
16.3,78,7.6,0.871,83,c1coc(CNc2ncnc3[nH]nnc23)c1,inactive,
16.3,78,7.6,0.871,83,c1coc(CNc2ccnc3ccnn23)c1,,
16.3,78,7.6,0.871,83,c1coc(CNc2ncnc3occc23)c1,Active,
16.3,78,7.6,0.871,83,c1coc(CNc2nccc3[nH]cnc23)c1,,Activity [7]: 0.5%; Activity (GM04078 [8]): Dose-dependent effect
16.3,78,7.6,0.871,83,c1coc(CNc2ncnc3sccc23)c1,Active,

# Continued, molecule first:
SMILES,Papp [1] [×10⁻⁶ cm/s],"remaining at 1 h, 2 µM [2] [%]",Papp [3] [×10⁻⁶ cm/s],"fraction unbound at 4 h, 10 µM [4]","remaining at 2 h, 2 µM [5] [%]",Activity (GM04663),further results
Cc1ccc(CN(C)c2ncnc3c2cnn3C)o1,,,,,,inactive,
c1coc(CNc2ncnc3[nH]cnc23)c1 [KINETIN],16.3,78,7.6,0.871,83,,
c1coc(CNc2ncnc3cn[nH]c23)c1,16.3,78,7.6,0.871,83,inactive,
Cc1ccc(CNc2ncnc3[nH]ncc23)o1,,,,,,inactive,
CN(Cc1ccco1)c1ncnc2c1cnn2C,,,,,,inactive,
Clc1cc2[nH]cnc2c(NCc2ccco2)n1,16.3,78,7.6,0.871,83,,inhibition [9]: Active; Activity (GM04078 [8]): Dose-dependent effect; Activity (SH-SY5Y [10]): 10%; Activity (GM04078 [11]): inactive; Activity (GM04078 [12]): Active; Activity (GM04078 [13]): inactive; Activity (SH-SY5Y [14]): Active; Activity (SH-SY5Y [15]): Dose-dependent effect; Activity (GM04078 [16]): inactive
Clc1nc(NCc2ccco2)c2[nH]ccc2n1,16.3,78,7.6,0.871,83,Active,Activity (SH-SY5Y [10]): 10%; Activity (SH-SY5Y [15]): Dose-dependent effect
Clc1nc(NCc2ccco2)c2[nH]cnc2n1,16.3,78,7.6,0.871,83,,
Cl.c1coc(CNc2ncnc3ccccc23)c1,16.3,78,7.6,0.871,83,Active,
Cc1oc2ncnc(NCc3ccco3)c2c1C,16.3,78,7.6,0.871,83,Active,"Activity (SH-SY5Y [10]): 10%; metabolised at 1 h, 2 µM [6]: > 50%; Activity (SH-SY5Y [15]): Dose-dependent effect"
Clc1cc(NCc2ccco2)c2nc[nH]c2n1,16.3,78,7.6,0.871,83,,
Cc1ccc(C(C)Nc2ncnc3c2cnn3C)o1 (configuration not stated),,,,,,inactive,
